Source: ChEMBL document CHEMBL1828575, “Design, synthesis and antiproliferative activities of biarylolefins based on polyhydroxylated and carbohydrate scaffolds” (Eur J Med Chem, 2011)

Assays:
Format in all cases: functional
NCI-H226 = assay: Antitumor activity against human NCI-H226 cells after 48 hrs by SRB assay; conditions: NCI-H226, 48 h
Procedure, shortened: (§1)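 NCI60 panel in RPMI 1640 with 5% FBS and 2 mM L-glutamine. Cells were plated at 5000–40,000/well by doubling time, held 24 h, then time-zero plates were TCA-fixed. Five concentrations (10-fold or half-log dilutions of DMSO stocks) were applied for 48 h at 37 °C, 5% CO2. Cells were fixed with cold TCA (10% final adherent, 16% suspension) and stained with 0.4% SRB. Bound dye was dissolved in 10 mM Tris and read at 515 nm. GI50, TGI and LC50 were calculated per line.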

MDA-MB-435 = assay: Antitumor activity against human MDA-MB-435 cells after 48 hrs by SRB assay; conditions: MDA-MB-435, 48 h; procedure, shortened: as §1
SR = assay: Antitumor activity against human SR cells after 48 hrs by SRB assay
Procedure, shortened: (§2)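 NCI60 panel cells grown in RPMI 1640 with 5% FBS and 2 mM L-glutamine, plated at 5000–40,000 cells/well and preincubated 24 h at 37 °C, 5% CO₂. Compound was added from DMSO at five concentrations, 10-fold or 1/2 log dilutions, then incubated 48 h.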

LOX IMVI [1] = assay: Antitumor activity against human LOXIMVI cells after 48 hrs by SRB assay; procedure, shortened: as §1
OVCAR-4 = assay: Antitumor activity against human OVCAR4 cells after 48 hrs by SRB assay; conditions: OVCAR-4, 48 h; procedure, shortened: as §1
TK-10 = assay: Antitumor activity against human TK10 cells after 48 hrs by SRB assay; conditions: TK-10, 48 h; procedure, shortened: as §2
RXF 393 = assay: Antitumor activity against human RXF393 cells after 48 hrs by SRB assay; conditions: RXF 393, 48 h; procedure, shortened: as §1
PC-3 = assay: Cytotoxicity against human PC3 cells assessed as cellular growth at 10 uM after 48 hrs by SRB assay
Procedure, shortened: (§3)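 NCI-60 panel lines grown in RPMI 1640 with 5% FBS and 2 mM L-glutamine. Plated at 5000–40,000 cells/well and preincubated 24 h at 37 °C, 5% CO₂, with time-zero plates fixed in TCA. Compounds, dissolved in DMSO and diluted in medium, were applied for 48 h. Cells were TCA-fixed (10% final for adherent, 16% for suspension) and stained with 0.4% SRB in 1% acetic acid. Dye was solubilised in 10 mM Tris base and read at 515 nm; growth was expressed as a percentage of untreated control.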

LOX IMVI [2] = assay: Cytotoxicity against human LOXIMVI cells assessed as cellular growth at 10 uM after 48 hrs by SRB assay
Procedure, shortened: (§4)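 NCI60 single-dose screen of cells in RPMI 1640 with 5% FBS and 2 mM L-glutamine, preincubated 24 h at 37 °C, 5% CO₂. Cells were then exposed 48 h to compound added from DMSO stock. TCA-fixed, stained with 0.4% SRB in 1% acetic acid, dye solubilised in 10 mM Tris base and read at 515 nm. Growth is given as percent of untreated control.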

SW-620 = assay: Antitumor activity against human SW620 cells after 48 hrs by SRB assay; conditions: SW-620, 48 h; procedure, shortened: as §2
SN12C = assay: Cytotoxicity against human SN12C cells assessed as cellular growth at 10 uM after 48 hrs by SRB assay; procedure, shortened: as §3
HCC 2998 = assay: Antitumor activity against human HCC2998 cells after 48 hrs by SRB assay; conditions: HCC 2998, 48 h; procedure, shortened: as §1
HOP-62 = assay: Cytotoxicity against human HOP62 cells assessed as cellular growth at 10 uM after 48 hrs by SRB assay; procedure, shortened: as §4
UACC-257 = assay: Antitumor activity against human UACC257 cells after 48 hrs by SRB assay; conditions: UACC-257, 48 h; procedure, shortened: as §2
SK-MEL-5 = assay: Antitumor activity against human SK-MEL-5 cells after 48 hrs by SRB assay; conditions: SK-MEL-5, 48 h; procedure, shortened: as §2
SF-295 = assay: Antitumor activity against human SF295 cells after 48 hrs by SRB assay; conditions: SF-295, 48 h; procedure, shortened: as §1
SK-OV-3 [3] = assay: Cytotoxicity against human SKOV3 cells assessed as cellular growth at 10 uM after 48 hrs by SRB assay; procedure, shortened: as §3
UACC-62 = assay: Cytotoxicity against human UACC62 cells assessed as cellular growth at 10 uM after 48 hrs by SRB assay; procedure, shortened: as §3
SK-OV-3 [4] = assay: Antitumor activity against human SKOV3 cells after 48 hrs by SRB assay; conditions: SK-OV-3, 48 h; procedure, shortened: as §2
Malme-3M = assay: Antitumor activity against human MALME-3M cells after 48 hrs by SRB assay; procedure, shortened: as §1
OVCAR-8 = assay: Cytotoxicity against human OVCAR8 cells assessed as cellular growth at 10 uM after 48 hrs by SRB assay; procedure, shortened: as §3
[5] = read-out: LC50 (the source's name)
[6] = read-out: pLC50 (the source's name) (converted)

## COc1ccc(/C(=C2/O[C@@H]([C@H]3COC(C)(C)O3)[C@H]3OC(C)(C)O[C@@H]23)c2cc(OC)c(OC)c(OC)c2)cc1O
NCI-H226; read-out: GI50
  GI50: 2.59 µM
NCI-H226; [5]
  CC50: > 100 µM
NCI-H226; read-out: TGI
  TGI: > 100 µM
NCI-H226; read-out: pGI50 (converted)
  GI50: 25.7 µM
NCI-H226; [6]
  CC50: > 100 µM
NCI-H226; read-out: pTGI (converted)
  TGI: > 100 µM
MDA-MB-435
  GI50: 1.48 µM
  TGI: 3.7 µM
MDA-MB-435; [5]
  CC50: > 100 µM
SR; read-out: GI50
  GI50: 6.27 µM
SR; [5]
  CC50: > 100 µM
SR; read-out: TGI
  TGI: > 100 µM
SR; read-out: pGI50 (converted)
  GI50: 6.31 µM
SR; [6]
  CC50: > 100 µM
SR; read-out: pTGI
  TGI: > 100 µM
LOX IMVI [1]
  GI50: 5.18 µM
  TGI: > 100 µM
LOX IMVI [1]; [5]
  CC50: > 100 µM
OVCAR-4; [5]
  CC50: > 100 µM
OVCAR-4; read-out: pGI50 (converted)
  GI50: 9.12 µM
OVCAR-4; [6]
  CC50: > 100 µM
OVCAR-4; read-out: pTGI (converted)
  TGI: > 100 µM
TK-10; read-out: GI50
  GI50: 2.94 µM
TK-10; [5]
  CC50: > 100 µM
TK-10; read-out: TGI
  TGI: 81.4 µM
TK-10; read-out: pGI50 (converted)
  GI50: 23.4 µM
TK-10; [6]
  CC50: > 100 µM
TK-10; read-out: pTGI (converted)
  TGI: 61.7 µM
RXF 393
  GI50: 2.12 µM
  TGI: 5.89 µM
RXF 393; [5]
  CC50: 29.8 µM
PC-3
  Activity: 30.63%
LOX IMVI [2]
  Activity: 36.94%
SW-620; read-out: GI50
  GI50: 4.05 µM
SW-620; [5]
  CC50: > 100 µM
SW-620; read-out: TGI
  TGI: > 100 µM
SW-620; read-out: pGI50 (converted)
  GI50: 4.07 µM
SW-620; [6]
  CC50: > 100 µM
SW-620; read-out: pTGI
  TGI: > 100 µM
SN12C
  Activity: 57.72%
HCC 2998; read-out: GI50
  GI50: 1.32 µM
HCC 2998; [5]
  CC50: > 100 µM
HCC 2998; read-out: TGI
  TGI: > 100 µM
HCC 2998; read-out: pGI50 (converted)
  GI50: 20.9 µM
HCC 2998; [6]
  CC50: > 100 µM
HCC 2998; read-out: pTGI (converted)
  TGI: > 100 µM
HOP-62
  Activity: 48.49%
UACC-257; read-out: GI50
  GI50: > 1 µM
UACC-257; [5]
  CC50: > 100 µM
UACC-257; read-out: TGI
  TGI: > 100 µM
UACC-257; read-out: pGI50 (converted)
  GI50: 100 µM
UACC-257; [6]
  CC50: > 100 µM
UACC-257; read-out: pTGI (converted)
  TGI: > 100 µM
SK-MEL-5
  GI50: 2.69 µM
  LC50: 49.3 µM
  TGI: 11.2 µM
SF-295; read-out: GI50
  GI50: 7 µM
SF-295; [5]
  CC50: > 100 µM
SF-295; read-out: TGI
  TGI: 37.3 µM
SF-295; read-out: pGI50 (converted)
  GI50: 6.92 µM
SF-295; [6]
  CC50: > 100 µM
SF-295; read-out: pTGI (converted)
  TGI: 23.4 µM
SK-OV-3 [3]
  Activity: 36.02%
UACC-62
  Activity: 93.16%
SK-OV-3 [4]; read-out: GI50
  GI50: 4.11 µM
SK-OV-3 [4]; [5]
  CC50: > 100 µM
SK-OV-3 [4]; read-out: TGI
  TGI: 3.85 µM
SK-OV-3 [4]; read-out: pGI50 (converted)
  GI50: 4.68 µM
SK-OV-3 [4]; [6]
  CC50: > 100 µM
SK-OV-3 [4]; read-out: pTGI (converted)
  TGI: 18.6 µM
Malme-3M
  GI50: 5.46 µM
  LC50 (concentration killing 50% of cells present at time zero): > 100 µM
  TGI: > 100 µM
OVCAR-8
  Activity: 68.27%
